Measurements: ChEMBL document CHEMBL1131454 (J Med Chem, 1998)

Molecular target: T1, Progesterone receptor (Homo sapiens) (UniProt P06401)
T1 sequence (whole entry): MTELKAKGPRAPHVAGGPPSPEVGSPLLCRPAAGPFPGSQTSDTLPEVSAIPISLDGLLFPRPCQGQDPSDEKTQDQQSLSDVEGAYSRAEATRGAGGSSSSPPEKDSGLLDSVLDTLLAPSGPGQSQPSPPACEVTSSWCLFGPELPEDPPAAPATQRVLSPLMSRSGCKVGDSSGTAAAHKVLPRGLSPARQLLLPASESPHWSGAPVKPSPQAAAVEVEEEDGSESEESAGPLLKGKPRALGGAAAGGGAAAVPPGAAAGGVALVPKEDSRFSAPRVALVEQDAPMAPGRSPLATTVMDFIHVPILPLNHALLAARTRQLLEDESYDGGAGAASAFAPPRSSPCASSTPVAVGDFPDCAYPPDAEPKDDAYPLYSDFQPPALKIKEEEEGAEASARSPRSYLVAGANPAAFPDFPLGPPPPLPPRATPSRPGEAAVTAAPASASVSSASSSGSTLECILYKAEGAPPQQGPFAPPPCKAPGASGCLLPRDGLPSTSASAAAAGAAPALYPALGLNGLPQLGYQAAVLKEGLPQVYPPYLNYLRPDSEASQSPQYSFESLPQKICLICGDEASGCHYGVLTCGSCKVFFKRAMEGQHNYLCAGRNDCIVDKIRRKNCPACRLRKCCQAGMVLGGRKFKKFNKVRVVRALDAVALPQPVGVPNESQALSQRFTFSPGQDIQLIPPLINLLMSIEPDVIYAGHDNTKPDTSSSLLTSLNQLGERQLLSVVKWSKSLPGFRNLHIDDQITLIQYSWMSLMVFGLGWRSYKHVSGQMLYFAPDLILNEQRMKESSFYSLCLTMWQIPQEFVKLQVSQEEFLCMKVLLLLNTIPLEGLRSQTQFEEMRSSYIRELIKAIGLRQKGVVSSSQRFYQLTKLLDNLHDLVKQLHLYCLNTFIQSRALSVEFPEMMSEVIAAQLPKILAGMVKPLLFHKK
Assay: Agonist efficacy for human progesterone receptor (hPR) was compared to that of progesterone (100%)
Type: functional
In short: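 Cotransfection assay in CV-1 cells transiently transfected by calcium phosphate coprecipitation with hPR plasmid, MTV-LUC reporter, pRS-β-Gal and filler DNA. Full dose–response curves from 10^-12 to 10^-5 M were run. […] Values are the mean of at least three experiments with triplicate determinations, or of two experiments, or a single experiment.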

CC1=CC(C)(C)Nc2ccc3c(c21)C(c1ccc(Cl)c(F)c1)Oc1ccccc1-3 (stereo unspecified)
Efficacy: 59%

CC1=CC(C)(C)Nc2ccc3c(c21)C(c1ccc(Cl)c(Cl)c1)Oc1ccccc1-3 (stereo unspecified)
Efficacy: 66%

CC1=CC(C)(C)Nc2ccc3c(c21)C(c1cccc(Cl)c1)Oc1ccccc1-3 (stereo unspecified)
Efficacy: 76%

CC1=CC(C)(C)Nc2ccc3c(c21)C(c1cc(C)cc(Br)c1)Oc1ccccc1-3 (stereo unspecified)
Efficacy: 65%

CC1=CC(C)(C)Nc2ccc3c(c21)C(c1cccc(Br)c1)Oc1ccccc1-3 (stereo unspecified)
Efficacy: 77%

CC1=CC(C)(C)Nc2ccc3c(c21)C(c1cccc(C(F)(F)F)c1)Oc1ccccc1-3 (stereo unspecified)
Efficacy: 96%

CC1=CC(C)(C)Nc2ccc3c(c21)C(c1ccc(C)cc1)Oc1ccccc1-3 (stereo unspecified)
Efficacy: 59%

CC1=CC(C)(C)Nc2ccc3c(c21)C(c1ccc(C)c(F)c1)Oc1ccccc1-3 (stereo unspecified)
Efficacy: 83%

CC1=CC(C)(C)Nc2ccc3c(c21)C(c1ccc(Br)cc1)Oc1ccccc1-3 (stereo unspecified)
Efficacy: 59%

CC1=CC(C)(C)Nc2ccc3c(c21)C(c1ccc(Cl)c(C)c1)Oc1ccccc1-3 (stereo unspecified)
Efficacy: 68%

CC1=CC(C)(C)Nc2ccc3c(c21)C(c1cc(Cl)cc(Cl)c1)Oc1ccccc1-3 (stereo unspecified)
Efficacy: 57%
